Assay outcomes (PubChem BioAssay)
T cell modulator = modulators of CD8 T cell-vesicle binding, primary screen, mouse 2C CD8+ T cells, flow cytometry; 0.068% of 330,000 active; 2C CD8+ T cell-vesicle binding; hits give low values; response (vesicle binding), % at 7 µM; AID 2052, 2009;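 active means response, share of CD8 T cells binding vesicles, and their 90th percentile fluorescence all below set limits, cut at about 80% in these data, passing the limit was not always enough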;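 further: values below 100% mean blocked vesicle binding to the CD8+ T cells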
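Assay system – 2C mouse CD8+ T cells · Also added – QL9-loaded Drosophila micro-vesicles · Timing – Cell–vesicle co-incubation 1.5 h at 37 °C, staining 20 min on ice · Signal – flow cytometry of vesicle-bound cells · Measure – percent CD8+ FL2 mean versus row control · Controls – Peptide-free naked vesicles (low) and QL9 vesicles with 0.7% DMSO vehicle (high)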
CHT block = inhibitors of human choline transporter CHT | High affinity choline transporter 1 (Homo sapiens), Q9GZV3 | CHT-expressing cells, membrane potential dye, choline response; hits give low values | B-score at 10 µM | 0.86% of 310,000 active | AID 488975, 2010;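 active means B-score over 3 SD under the library average, and starting fluorescence ratio not unusually high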;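 further: choline stimulus applied at its EC90 after an EC20 pre-addition; B-score computed on integrated fluorescence ratio after choline addition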
Target sequence (Q9GZV3 whole entry, looked up): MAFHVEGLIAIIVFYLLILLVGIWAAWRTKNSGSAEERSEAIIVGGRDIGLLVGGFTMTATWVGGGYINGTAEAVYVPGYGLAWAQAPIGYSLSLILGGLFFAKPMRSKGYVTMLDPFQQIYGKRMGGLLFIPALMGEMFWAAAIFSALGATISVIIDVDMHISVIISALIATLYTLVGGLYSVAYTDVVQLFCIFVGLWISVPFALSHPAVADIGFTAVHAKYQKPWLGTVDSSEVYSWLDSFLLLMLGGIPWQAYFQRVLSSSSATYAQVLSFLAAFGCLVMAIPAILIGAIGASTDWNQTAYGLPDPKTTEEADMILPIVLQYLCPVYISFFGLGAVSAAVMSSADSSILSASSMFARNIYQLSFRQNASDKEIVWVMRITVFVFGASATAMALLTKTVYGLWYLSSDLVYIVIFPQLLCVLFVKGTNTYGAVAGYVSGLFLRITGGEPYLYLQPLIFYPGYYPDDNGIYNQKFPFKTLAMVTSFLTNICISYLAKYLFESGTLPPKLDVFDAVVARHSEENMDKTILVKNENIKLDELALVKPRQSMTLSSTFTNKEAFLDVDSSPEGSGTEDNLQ
Pemphigus Ab inh = inhibitors of pemphigus antibody binding to DSG3, primary screen, biochemical, bead-based, flow cytometry, scFv-GFP | Desmoglein-3 (Homo sapiens), P32926 | DSG3-coupled beads, scFv-anti-DSG3-GFP binding; hits give low values | binding (percent of control), % at 10 µM | AID 588358, 2011 | 0.48% of 310,000 active;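 active means binding more than 3 SD below its plate's average and above zero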;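 further: hits lower antibody fragment binding to DSG3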
p-CIP stab down = p/CIP-EGFP fusion destabilizers, primary screen, fluorescence, F442A cells; decrease of EGFP signal, % at 10 µM; 0.01% of 290,000 active; 16 h; Q05BA5;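 active means EGFP signal decrease of at least 30% at 10 µM or well 3 SD below plate mean, unless failing retest; inactive means the rest, including hits failing retest or dose response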
CHT PAM = CHT positive allosteric modulators, primary screen, cell-based, membrane potential dye, choline EC20 | B-score at 10 µM | CHT-expressing cells; hits give high values; LV-AA mutant CHT in HEK293 cells | 0.49% of 310,000 active;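 active means initial fluorescence not abnormally high and integrated response B-score, plate-corrected, over 3 SD above library mean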
GPR7 antag = GPR7 receptor antagonists, primary screen, cell-based, fluorescence, single concentration; 1.1% of 290,000 active; GPR7-expressing cells, fluorescence antagonist assay; inhibition, % at 4.4 µM; in the data active means inhibition above about 16%, passing the limit was not always enough;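 further: cells stimulated with the agonist NPW; 0% = agonist with vehicle and 100% = vehicle without agonist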
CHT inh conf = CHT inhibitors, confirmation, cell-based, membrane potential dye, duplicate | AID 493221, 2011 | CHT activity remaining % of control (hits give low values), % at 10 µM | CHT-expressing cells, choline membrane potential dye; LV-to-AA substituted CHT, HEK293 cells | 70% of 2,400 active | shares compounds with CHT block;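 active means choline transporter activity left, mean of duplicates at 10 µM, below buffer-only control mean minus 3 SD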;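 further: depolarization triggered by choline at its EC90 following an EC20 pre-addition; 0% = hemicholinium-3 full block and 100% = buffer-only control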
HEK293 CHT ctr = membrane potential effects in parental HEK293, counter-screen for CHT inhibitor project, cell-based, membrane potential dye; membrane potential ratio readout (active if shifted either direction beyond buffer ±3SD; no single direction) at 10 µM; 4% of 2,400 active; shares compounds with CHT block; choline response; active = decrease or increase beyond buffer ±3SD;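 further: parental cells lack the transporter so any hit is non-specific; ratio is peak minus trough fluorescence over baseline after EC90 choline challenge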
Active calls of the source: *; i = inactive; / = no result shown. The list is not random: actives were taken first. Their share in the collection is about 2.3%.

SMILES | T cell modulator | CHT block | Pemphigus Ab inh | p-CIP stab down | CHT PAM | GPR7 antag | CHT inh conf | HEK293 CHT ctr
CCOCCCn1c(C)nc2c[n+](CC(=O)c3ccc4ccccc4c3)cc(Br)c21 | 163 | i | 112 | -6 | i | -15 | / | /
COc1ccc(-c2nc(C=O)cs2)cc1 | 237 | -5.5* | 99 | 7 | i | -5 | 23%* | i
Cn1c(N2CCOCC2)c(/C=N/OC(=O)c2ccc(F)cc2)c2ccccc21 | 328 | -7.4* | 96 | -7 | i | -3 | 44%* | i
CC(C)NC[C@H](O)c1ccc(O)c(O)c1 | 305 | i | 94 | / | i | / | 39%* | i
O=C(O)c1cccc(CSc2ncn[nH]2)c1 | 155 | -6.1* | 97 | -2 | i | -2 | i | i
COc1cccc(NC(=S)NC(=O)/C=C/c2ccc(F)cc2)c1 | 593 | i | 97 | 2 | i | 6 | / | /
CCOC(=O)C(=Cc1c[nH]c2ccc(S(=O)(=O)N(C)C)cc12)C(=O)OCC | 201 | -6.4* | 92 | -5 | i | -7 | 33%* | i
CCCC(=O)Nc1c2c(nn1-c1ccc(C)cc1)CS(=O)(=O)C2 | 271 | -6.1* | 107 | -8 | i | -4 | i | i
Cc1cc(C)n2nc(C(=O)N/N=C/c3ccc(Cl)cc3)nc2n1 | 236 | i | 99 | 5 | i | -5 | / | /
CCN1C(=NCc2ccc(OC)cc2)N[C@@H](c2ccccc2)[C@H](C(=O)OC)[C@H]1C | 325 | / | 101 | / | / | / | / | /
CC12CCC(=O)N1C(C(=O)N1CCN(c3ccc([N+](=O)[O-])cc3)CC1)CS2 (centres undefined) | 311 | / | / | / | / | / | / | /
CC1CCCCC1NC(=O)CCn1ccc2cc(S(=O)(=O)N3CCCC3)ccc21 (centres undefined) | 364 | -6.2* | 96 | 3 | i | -4 | 41%* | i
Oc1cccc(-n2nnnc2SCc2ccccc2F)c1 | 444 | -6.3* | 100 | -10 | i | -9 | 57%* | i
CCCc1cc(=O)[nH]c(SCc2cc(C(=O)OC)c(C)o2)n1 | 202 | -6* | / | 4 | i | -2 | i | i
Cc1ccc(CNC(=O)c2ccccc2NS(=O)(=O)c2ccc(Cl)nc2)cc1 | 203 | -5.7* | / | 4 | i | -8 | 54%* | i
O=C(NNC(=O)c1cccc2ccccc12)c1ccc(Br)cc1 | / | / | 118 | / | / | / | / | /
CC1CCN(C(=O)c2ccc3c(c2NCCO)C(=O)c2ccccc2C3=O)CC1 | 280 | -6.3* | 89 | -4 | i | -4 | 50%* | 2.3*
O=C(CC1CCCCC1)c1c(O)c2ccccc2oc1=O | 346 | -7.4* | 102 | 0 | i | -8 | 44%* | 4.6*
CCN1C(=O)CS/C1=N\S(=O)(=O)c1ccc(Cl)cc1 | 550 | i | 116 | -3 | i | -7 | / | /
CCCCN(C(=O)CC1CCCCC1)c1c(N)n(CCCC)c(=O)[nH]c1=O | / | / | 107 | / | / | / | / | /
Cc1cccc(NC(=O)COC(=O)CC2CCCC2)c1C | / | / | 97 | / | / | / | / | /
